From ChEMBL document CHEMBL1135626, “Imidazole inhibitors of cytokine release: probing substituents in the 2 position” (J Med Chem, 2002)

Columns and labels:
Homo sapiens [1] = species on record: Homo sapiens; assay: Ability to inhibit the release of interleukin-1-beta (IL-1 beta) from whole blood; format: functional
Summary of the method: (§1)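 Human whole blood preincubated 15 min (37 °C, 5% CO2) with compounds in Cremophor EL/ethanol 70:30 (1% final), then stimulated 4 h with 1µg/mL LPS (E. coli 026:B6). Reaction stopped on ice, samples centrifuged, supernatant IL-1β and TNF-α measured by ELISA. IC50 read from semilog plot of % reduction vs control over 10^-4–10^-8 M; at least duplicate.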

Homo sapiens [2] = species on record: Homo sapiens; assay: Ability to inhibit the release of tumor necrosis factor alpha (TNF-alpha) from whole blood; format: functional; summary of the method: as §1
[3] = Inhibition of the release of tumor necrosis factor alpha from peripheral blood mononuclear cells; format: functional; conditions: Homo sapiens
Summary of the method: (§2)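 PBMC isolated from healthy donor blood by density gradient centrifugation, ~10⁶ cells/mL, preincubated 15 min (37 °C, 5% CO2) with compounds in DMSO (1% final), then LPS 1µg/mL (E. coli 026:B6) for 4 h. Supernatant IL-1β and TNF-α by ELISA after ice stop and centrifugation. IC50 from semilog plot of % reduction vs control, 10^-4–10^-8 M; at least duplicate.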

[4] = Inhibition of the release of interleukin-1-beta from peripheral blood mononuclear cells; format: functional; conditions: Homo sapiens; summary of the method: as §2
[5] = biological target: Mitogen-activated protein kinase 14 (Homo sapiens, UniProt Q16539); assay: Inhibition of Mitogen-activated protein kinase p38 (P38 MAPK)
Sequence of Mitogen-activated protein kinase 14 (Q16539 whole entry): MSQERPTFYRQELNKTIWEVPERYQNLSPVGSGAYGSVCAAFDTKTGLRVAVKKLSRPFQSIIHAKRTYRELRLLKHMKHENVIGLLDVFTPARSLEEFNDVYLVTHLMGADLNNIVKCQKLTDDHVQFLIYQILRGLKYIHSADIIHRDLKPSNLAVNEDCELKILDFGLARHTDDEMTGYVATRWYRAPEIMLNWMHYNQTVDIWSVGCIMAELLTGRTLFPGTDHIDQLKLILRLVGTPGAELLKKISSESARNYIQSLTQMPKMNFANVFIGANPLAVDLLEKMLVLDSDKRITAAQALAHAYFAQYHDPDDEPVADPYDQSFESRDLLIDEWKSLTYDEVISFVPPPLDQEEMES

C[S+]([O-])c1ccc(CSc2nc(-c3ccc(F)cc3)c(-c3ccncc3)[nH]2)cc1 (configuration not stated) gave an IC50 (Homo sapiens [1]) of 2.78 µM, an IC50 (Homo sapiens [2]) of 20.3 µM and an IC50 [3] of 1.1 µM. The IC50 [4] was 380 nM and the IC50 [5] was 4000 nM.

With CSc1nc(-c2ccncc2)c(-c2ccc(F)cc2)[nH]1 the IC50 (Homo sapiens [1]) was 1.2 µM, the IC50 (Homo sapiens [2]) was 4.2 µM and the IC50 [3] was 0.9 µM. The IC50 [4] was 44 nM and the IC50 [5] was 630 nM.

Work on CS(=O)(=O)c1ccc(CSc2nc(-c3ccc(Cl)cc3)c(-c3ccncc3)[nH]2)cc1 yielded an IC50 [3] of 6.1 µM and an IC50 [4] of 320 nM.

With CSc1ccc(CSc2nc(-c3ccc(Br)cc3)c(-c3ccncc3)[nH]2)cc1 the IC50 [3] was 12.9 µM and the IC50 [4] was 2400 nM.

With C[S+]([O-])c1cc(Cl)cc(CSc2nc(-c3ccc(F)cc3)c(-c3ccncc3)[nH]2)c1O (configuration not stated) the IC50 [3] was 28 µM and the IC50 [4] was 4400 nM.

For C[S+]([O-])c1ccc(CSc2nc(-c3ccc(F)cc3)c(-c3cccnc3)[nH]2)cc1 (configuration not stated), the IC50 [3] was over 100 µM and the IC50 [4] was 98000 nM.

In the case of C[S+]([O-])c1ccc(O)c(CSc2nc(-c3ccc(F)cc3)c(-c3ccncc3)[nH]2)c1 (configuration not stated), the IC50 (Homo sapiens [1]) is reported as 13 µM, the IC50 (Homo sapiens [2]) is reported as 103 µM and the IC50 [3] is reported as 5.8 µM. The IC50 [4] was 1000 nM.

With CSc1ccc(CSc2nc(-c3ccc(Cl)cc3)c(-c3ccncc3)[nH]2)cc1 the IC50 [3] was 14 µM and the IC50 [4] was 2200 nM.

Work on Fc1ccc(-c2[nH]c(SCc3ccccc3)nc2-c2ccncc2)cc1 yielded an IC50 [3] of 3.5 µM, an IC50 [4] of 300 nM and an IC50 [5] of 35000 nM.

In the case of C[S+]([O-])c1cc(CSc2nc(-c3ccncc3)c(-c3ccc(F)cc3)[nH]2)ccc1O (configuration not stated), the IC50 (Homo sapiens [1]) is reported as 12.1 µM, the IC50 (Homo sapiens [2]) is reported as 9 µM and the IC50 [3] is reported as 5 µM. The IC50 [4] was 2300 nM and the IC50 [5] was 3400 nM.

For CSc1cc(CSc2nc(-c3ccncc3)c(-c3ccc(F)cc3)[nH]2)ccc1O, the IC50 [3] was 1.1 µM, the IC50 [4] was 280 nM and the IC50 [5] was 3800 nM.

Work on CSc1cc(Cl)cc(CSc2nc(-c3ccc(F)cc3)c(-c3ccncc3)[nH]2)c1O yielded an IC50 [3] of 13.3 µM and an IC50 [4] of 640 nM.

In the case of Oc1cccc(CSc2nc(-c3ccc(F)cc3)c(-c3ccncc3)[nH]2)c1, the IC50 [3] is reported as 5.4 µM and the IC50 [4] is reported as 310 nM.

With Oc1ccc(CSc2nc(-c3ccncc3)c(-c3ccc(F)cc3)[nH]2)cc1 the IC50 [3] was 6.8 µM, the IC50 [4] was 370 nM and the IC50 [5] was 5700 nM.

Molecule N#CCSc1nc(-c2ccncc2)c(-c2ccc(F)cc2)[nH]1 has an IC50 [3] of 2.3 µM and an IC50 [4] of under 100 nM.

Molecule CS(=O)(=O)c1ccc(CSc2nc(-c3ccccc3)c(-c3ccncc3)[nH]2)cc1 has an IC50 [3] of 8 µM and an IC50 [4] of 1700 nM.

In the case of C[S+]([O-])c1cccc(CSc2nc(-c3ccncc3)c(-c3ccc(F)cc3)[nH]2)c1 (configuration not stated), the IC50 (Homo sapiens [1]) is reported as 4.1 µM, the IC50 (Homo sapiens [2]) is reported as 33.5 µM and the IC50 [3] is reported as 23.5 µM. The IC50 [4] was 1000 nM and the IC50 [5] was 2100 nM.

For C[S+]([O-])c1ccc(CSc2nc(-c3ccccc3)c(-c3ccncc3)[nH]2)cc1 (configuration not stated), the IC50 [3] was 4.3 µM, the IC50 [4] was 840 nM and the IC50 [5] was 12000 nM.

With CS(=O)(=O)c1ccc(CSc2nc(-c3ccc(F)cc3)c(-c3ccncc3)[nH]2)cc1 the IC50 (Homo sapiens [1]) was 2.9 µM, the IC50 (Homo sapiens [2]) was 28.8 µM and the IC50 [3] was 2.5 µM. The IC50 [4] was 330 nM.

In the case of Fc1ccc(-c2[nH]c(SCCc3ccccc3)nc2-c2ccncc2)cc1, the IC50 [3] is reported as 23.5 µM and the IC50 [4] is reported as 640 nM.

Work on Fc1ccc(-c2[nH]c(SCC3CCCCC3)nc2-c2ccncc2)cc1 yielded an IC50 [3] of 33.8 µM and an IC50 [4] of 240 nM.

Fc1ccc(-c2[nH]c(SCc3cccc4ccccc34)nc2-c2ccncc2)cc1 showed an IC50 [3] of 8.8 µM and an IC50 [4] of 820 nM.

CSc1ccccc1CSc1nc(-c2ccc(F)cc2)c(-c2ccncc2)[nH]1 showed an IC50 [3] of 18.3 µM and an IC50 [4] of 6700 nM.

With CSc1ccc(O)c(CSc2nc(-c3ccc(F)cc3)c(-c3ccncc3)[nH]2)c1 the IC50 [3] was 5.1 µM and the IC50 [4] was 740 nM.

In the case of Fc1ccc(-c2[nH]c(SCCCc3ccccc3)nc2-c2ccncc2)cc1, the IC50 [3] is reported as 16 µM and the IC50 [4] is reported as 470 nM.

With CSc1ccc(CSc2nc(-c3ccc(F)cc3)c(-c3ccncc3)[nH]2)cc1 the IC50 [3] was 4.9 µM and the IC50 [4] was 670 nM.

With Fc1ccc(-c2[nH]c(/C=C/c3ccccc3)nc2-c2ccncc2)cc1 the IC50 [3] was 6.5 µM and the IC50 [4] was 130 nM.

Molecule C[S+]([O-])c1ccc(CCSc2nc(-c3ccncc3)c(-c3ccc(F)cc3)[nH]2)cc1 (configuration not stated) has an IC50 [3] of 7.3 µM, an IC50 [4] of 500 nM and an IC50 [5] of 1500 nM.

For CSc1ccc(CSc2nc(-c3ccccc3)c(-c3ccncc3)[nH]2)cc1, the IC50 [3] was 17.1 µM and the IC50 [4] was 72500 nM.

For C[S+]([O-])c1ccc(CSc2nc(-c3ccc(Br)cc3)c(-c3ccncc3)[nH]2)cc1 (configuration not stated), the IC50 [3] was 7.8 µM, the IC50 [4] was 820 nM and the IC50 [5] was 3800 nM.

In the case of CSc1cccc(CSc2nc(-c3ccncc3)c(-c3ccc(F)cc3)[nH]2)c1, the IC50 [3] is reported as 12 µM, the IC50 [4] is reported as 550 nM and the IC50 [5] is reported as 2300 nM.

For C[S+]([O-])c1ccc(CSc2nc(-c3ccc(Cl)cc3)c(-c3ccncc3)[nH]2)cc1 (configuration not stated), the IC50 [3] was 3.1 µM, the IC50 [4] was 320 nM and the IC50 [5] was 1400 nM.

In the case of CS(=O)(=O)c1ccc(CSc2nc(-c3ccc(Br)cc3)c(-c3ccncc3)[nH]2)cc1, the IC50 [3] is reported as 7.3 µM and the IC50 [4] is reported as 640 nM.

With C[S+]([O-])c1ccccc1CSc1nc(-c2ccc(F)cc2)c(-c2ccncc2)[nH]1 (configuration not stated) the IC50 (Homo sapiens [1]) was 4 µM, the IC50 (Homo sapiens [2]) was 47.5 µM and the IC50 [3] was 15 µM. For the same molecule, the IC50 [4] was 900 nM.

In the case of C[S+]([O-])c1ccc(CCCSc2nc(-c3ccc(F)cc3)c(-c3ccncc3)[nH]2)cc1 (configuration not stated), the IC50 [3] is reported as 3.6 µM, the IC50 [4] is reported as 180 nM and the IC50 [5] is reported as 750 nM.

In the case of Oc1ccccc1CSc1nc(-c2ccc(F)cc2)c(-c2ccncc2)[nH]1, the IC50 [3] is reported as 24.8 µM and the IC50 [4] is reported as 440 nM.

Work on Fc1ccc(-c2[nH]c(CCc3ccccc3)nc2-c2ccncc2)cc1 yielded an IC50 [3] of 5.4 µM, an IC50 [4] of 140 nM and an IC50 [5] of 690 nM.
